Measured values from ChEMBL document CHEMBL5058577, “EUbOPEN Chemogenomics Library 2 (Multiplex)” (2022).

Test system: HEK-293T
Experiment: Multiplex assay against HEK293T
Format: toxicity, cell-based
Conditions: human
How it was run: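 Cells were classed with CellPathfinder machine-learning gating, first as Hoechst high-intensity objects or normal cells, then (normal cells) as healthy, pyknosed or fragmented nuclei, and finally (pyknosed cells) as mitotic or apoptotic. Staining of live cells at seeding used Hoechst33342, BioTracker Green Microtubule Cytoskeleton Dye, MitoTracker Red and Annexin V Alexa Fluor 680, with imaging on a CQ1 microscope at 37°C and 5% CO2 after compound addition. Tubulin, mitochondrial-mass and membrane-permeability phenotypes are per cents of healthy-nucleus cells.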

[1] = 12 h, 1 µM, compound concentration 1 uM, replicate 1
[2] = 12 h, 1 µM, compound concentration 1 uM, replicate 2
[3] = 12 h, 10 µM, compound concentration 10 uM, replicate 1
[4] = 12 h, 10 µM, compound concentration 10 uM, replicate 2
[5] = 24 h, 1 µM, compound concentration 1 uM, replicate 1
[6] = 24 h, 1 µM, compound concentration 1 uM, replicate 2
[7] = 24 h, 10 µM, compound concentration 10 uM, replicate 1
[8] = 24 h, 10 µM, compound concentration 10 uM, replicate 2
[9] = 48 h, 1 µM, compound concentration 1 uM, replicate 1
[10] = 48 h, 1 µM, compound concentration 1 uM, replicate 2
[11] = 48 h, 10 µM, compound concentration 10 uM, replicate 1
[12] = 48 h, 10 µM, compound concentration 10 uM, replicate 2

With `CCCCC(=O)N(Cc1ccc(-c2ccccc2-c2nnn[nH]2)cc1)[C@H](C(=O)O)C(C)C` the “Population Apoptotic (%)” value [1] was 44%, the “Population Fragmented Nuclei (%)” value [1] was 7% and the “Population Healthy Nuclei (%)” value [1] was 80%. The “Population Hoechst High Intensity Objects (%)” value [1] was 9%, the “Population Membrane Permeable-Phenotype (%)” value [1] was 0% and the “Population Mitochondria Different-Phenotype (%)” value [1] was 36%. For the same molecule, the “Population Mitotic Cells (%)” value [1] was 55%, the “Population Normal (%)” value [1] was 90% and the “Population Pyknosed Nuclei (%)” value [1] was 12%. The “Population Tubulin-Different-Phenotype (%)” value [1] was 16%, the “Total Cell Count” value [1] was 469 and the “Population Apoptotic (%)” value [2] was 40%. For the same molecule, the “Population Fragmented Nuclei (%)” value [2] was 6%, the “Population Healthy Nuclei (%)” value [2] was 74% and the “Population Hoechst High Intensity Objects (%)” value [2] was 11%. For the same molecule, the “Population Mitochondria Different-Phenotype (%)” value [2] was 49%, the “Population Mitotic Cells (%)” value [2] was 59% and the “Population Normal (%)” value [2] was 88%. The “Population Pyknosed Nuclei (%)” value [2] was 18%, the “Population Tubulin-Different-Phenotype (%)” value [2] was 21% and the “Total Cell Count” value [2] was 290. The “Population Apoptotic (%)” value [3] was 21%, the “Population Fragmented Nuclei (%)” value [3] was 7% and the “Population Healthy Nuclei (%)” value [3] was 83%. The “Population Hoechst High Intensity Objects (%)” value [3] was 5%, the “Population Membrane Permeable-Phenotype (%)” value [3] was 0% and the “Population Mitochondria Different-Phenotype (%)” value [3] was 30%. For the same molecule, the “Population Mitotic Cells (%)” value [3] was 78%, the “Population Normal (%)” value [3] was 94% and the “Population Pyknosed Nuclei (%)” value [3] was 8%. The “Population Tubulin-Different-Phenotype (%)” value [3] was 19%, the “Total Cell Count” value [3] was 507 and the “Population Apoptotic (%)” value [4] was 51%. For the same molecule, the “Population Fragmented Nuclei (%)” value [4] was 5%, the “Population Healthy Nuclei (%)” value [4] was 81% and the “Population Hoechst High Intensity Objects (%)” value [4] was 10%. The “Population Mitochondria Different-Phenotype (%)” value [4] was 63%, the “Population Mitotic Cells (%)” value [4] was 48% and the “Population Normal (%)” value [4] was 89%. For the same molecule, the “Population Pyknosed Nuclei (%)” value [4] was 13%, the “Total Cell Count” value [4] was 310 and the “Population Apoptotic (%)” value [5] was 30%. The “Population Fragmented Nuclei (%)” value [5] was 11%, the “Population Healthy Nuclei (%)” value [5] was 78% and the “Population Hoechst High Intensity Objects (%)” value [5] was 5%. For the same molecule, the “Population Membrane Permeable-Phenotype (%)” value [5] was 0%, the “Population Mitochondria Different-Phenotype (%)” value [5] was 21% and the “Population Mitotic Cells (%)” value [5] was 70%. For the same molecule, the “Population Normal (%)” value [5] was 94%, the “Population Pyknosed Nuclei (%)” value [5] was 10% and the “Population Tubulin-Different-Phenotype (%)” value [5] was 12%. For the same molecule, the “Total Cell Count” value [5] was 630, the “Population Apoptotic (%)” value [6] was 32% and the “Population Fragmented Nuclei (%)” value [6] was 9%. The “Population Healthy Nuclei (%)” value [6] was 82%, the “Population Hoechst High Intensity Objects (%)” value [6] was 6% and the “Population Mitochondria Different-Phenotype (%)” value [6] was 26%. For the same molecule, the “Population Mitotic Cells (%)” value [6] was 67%, the “Population Normal (%)” value [6] was 93% and the “Population Pyknosed Nuclei (%)” value [6] was 8%. The “Total Cell Count” value [6] was 429, the “Population Apoptotic (%)” value [7] was 20% and the “Population Fragmented Nuclei (%)” value [7] was 9%. For the same molecule, the “Population Healthy Nuclei (%)” value [7] was 82%, the “Population Hoechst High Intensity Objects (%)” value [7] was 5% and the “Population Membrane Permeable-Phenotype (%)” value [7] was 0%. The “Population Mitochondria Different-Phenotype (%)” value [7] was 19%, the “Population Mitotic Cells (%)” value [7] was 79% and the “Population Normal (%)” value [7] was 94%. The “Population Pyknosed Nuclei (%)” value [7] was 7%, the “Population Tubulin-Different-Phenotype (%)” value [7] was 11% and the “Total Cell Count” value [7] was 663. The “Population Apoptotic (%)” value [8] was 35%, the “Population Hoechst High Intensity Objects (%)” value [8] was 7% and the “Population Mitochondria Different-Phenotype (%)” value [8] was 30%. For the same molecule, the “Population Mitotic Cells (%)” value [8] was 64%, the “Population Normal (%)” value [8] was 92% and the “Population Tubulin-Different-Phenotype (%)” value [8] was 13%. For the same molecule, the “Total Cell Count” value [8] was 420, the “Population Apoptotic (%)” value [9] was 18% and the “Population Fragmented Nuclei (%)” value [9] was 13%. For the same molecule, the “Population Healthy Nuclei (%)” value [9] was 80%, the “Population Hoechst High Intensity Objects (%)” value [9] was 2% and the “Population Membrane Permeable-Phenotype (%)” value [9] was 1%. The “Population Mitochondria Different-Phenotype (%)” value [9] was 12%, the “Population Mitotic Cells (%)” value [9] was 81% and the “Population Normal (%)” value [9] was 97%. For the same molecule, the “Population Pyknosed Nuclei (%)” value [9] was 5%, the “Population Tubulin-Different-Phenotype (%)” value [9] was 7% and the “Total Cell Count” value [9] was 1024. The “Population Apoptotic (%)” value [10] was 19%, the “Population Fragmented Nuclei (%)” value [10] was 14% and the “Population Healthy Nuclei (%)” value [10] was 79%. For the same molecule, the “Population Hoechst High Intensity Objects (%)” value [10] was 3%, the “Population Membrane Permeable-Phenotype (%)” value [10] was 0% and the “Population Mitochondria Different-Phenotype (%)” value [10] was 16%. The “Population Mitotic Cells (%)” value [10] was 80%, the “Population Normal (%)” value [10] was 96% and the “Population Pyknosed Nuclei (%)” value [10] was 6%. The “Population Tubulin-Different-Phenotype (%)” value [10] was 9%, the “Total Cell Count” value [10] was 653 and the “Population Apoptotic (%)” value [11] was 14%. The “Population Fragmented Nuclei (%)” value [11] was 14%, the “Population Healthy Nuclei (%)” value [11] was 81% and the “Population Hoechst High Intensity Objects (%)” value [11] was 1%. The “Population Membrane Permeable-Phenotype (%)” value [11] was 2%, the “Population Mitochondria Different-Phenotype (%)” value [11] was 8% and the “Population Mitotic Cells (%)” value [11] was 85%. The “Population Normal (%)” value [11] was 98%, the “Population Pyknosed Nuclei (%)” value [11] was 3% and the “Population Tubulin-Different-Phenotype (%)” value [11] was 8%. For the same molecule, the “Total Cell Count” value [11] was 1205, the “Population Apoptotic (%)” value [12] was 15% and the “Population Healthy Nuclei (%)” value [12] was 78%. The “Population Hoechst High Intensity Objects (%)” value [12] was 2%, the “Population Membrane Permeable-Phenotype (%)” value [12] was 0% and the “Population Mitochondria Different-Phenotype (%)” value [12] was 17%. For the same molecule, the “Population Mitotic Cells (%)” value [12] was 84%, the “Population Normal (%)” value [12] was 97% and the “Population Pyknosed Nuclei (%)” value [12] was 7%. For the same molecule, the “Total Cell Count” value [12] was 623.
